Experiments:
NCI-H322M = test: Cytotoxicity against human NCI-H322M cells assessed as growth inhibition after 48 hrs by SRB assay; assay type: functional
UACC-62 = test: Cytotoxicity against human UACC62 cells assessed as growth inhibition after 48 hrs by SRB assay; assay type: functional; conditions: UACC-62, 48 h
HT-29 = test: Cytotoxicity against human HT-29 cells assessed as growth inhibition after 48 hrs by SRB assay; assay type: functional; conditions: HT-29, 48 h
SK-OV-3 = test: Antiproliferative activity against human SKOV3 cells after 48 hrs by SRB assay; assay type: functional, cell-based; conditions: SK-OV-3, 48 h
Outline: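 Isogenic pairs: parental SK-OV-3 alongside its Pgp-overexpressing subline MDR-M6-6, and parental HeLa alongside βIII-tubulin-transfected HeLa. Antiproliferative IC50 measured by sulforhodamine B assay, averaged from at least three independent experiments ± SD. Relative resistance is the transduced-line IC50 divided by the parental-line IC50.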

[1] = Cytotoxicity against human NCI-ADR-RES cells assessed as growth inhibition after 48 hrs by SRB assay; assay type: functional
LOX IMVI = test: Cytotoxicity against human LOXIMVI cells assessed as growth inhibition after 48 hrs by SRB assay; assay type: functional
M14 = test: Cytotoxicity against human M14 cells assessed as growth inhibition after 48 hrs by SRB assay; assay type: functional; conditions: M14, 48 h
SK-MEL-28 = test: Cytotoxicity against human SK-MEL-28 cells assessed as growth inhibition after 48 hrs by SRB assay; assay type: functional; conditions: SK-MEL-28, 48 h
Tubulin (Sus scrofa) = Tubulin (Sus scrofa) (UniProt P02554+P02550); test: Displacement of [3H]-colchicine from pig brain tubulin at 1 uM after 10 mins by scintillation counting analysis relative to control
[2] = Relative resistance, ratio of IC50 for M6-6 in human SKOV3 cells to IC50 for human SKOV3 cells; set-up: species or system SK-OV-3
Outline: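 SRB antiproliferative assay on isogenic pairs: parental SK-OV-3 vs Pgp-overexpressing SK-OV-3 MDR-M6-6, and parental HeLa vs βIII-tubulin-transfected HeLa. IC50 is the mean ± SD of at least three independent experiments. Relative resistance (Rr) is the IC50 of the transduced line divided by the IC50 of the parental line.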

MOLT-4 = test: Cytotoxicity against human MOLT4 cells assessed as growth inhibition after 48 hrs by SRB assay; assay type: functional; conditions: MOLT-4, 48 h
[3] = Cytotoxicity against human EKVX cells assessed as growth inhibition after 48 hrs by SRB assay; assay type: functional
U-251 = test: Cytotoxicity against human U251 cells assessed as growth inhibition after 48 hrs by SRB assay; assay type: functional; conditions: U-251, 48 h
SN12C = test: Cytotoxicity against human SN12C cells assessed as growth inhibition after 48 hrs by SRB assay; assay type: functional
RPMI-8226 = test: Cytotoxicity against human RPMI8226 cells assessed as growth inhibition after 48 hrs by SRB assay; assay type: functional; conditions: RPMI-8226, 48 h
SK-MEL-5 = test: Cytotoxicity against human SK-MEL-5 cells assessed as growth inhibition after 48 hrs by SRB assay; assay type: functional; conditions: SK-MEL-5, 48 h
HCT-116 = test: Cytotoxicity against human HCT116 cells assessed as growth inhibition after 48 hrs by SRB assay; assay type: functional; conditions: HCT-116, 48 h
[4] = Induction of microtubule depolymerization in rat A10 cells after 18 hrs by indirect immunofluorescence assay; assay type: cell-based
Outline: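 A-10 cells were exposed to vehicle or compound for 18 h, fixed, and microtubules were visualized by indirect immunofluorescence. EC50 is the concentration causing about 50% microtubule loss, from at least three independent experiments.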

MDA-MB-231 [5] = test: Antitumor activity against human MDA-MB-231 cells xenografted in athymic nude mouse assessed as delay in tumor growth at 75 mg/kg, ip qd administered on day 14 for 5 days followed by compound readministration on day 27 measured on day 31 relative to control; assay type: functional; conditions: route intraperitoneal
Outline: (§1)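 Female athymic nude mice were implanted sc with an MDA-MB-231T tumour fragment, and tumours were staged to about 125 mg. Drug was given ip in 10% DMSO in saline/Tween 80, with courses starting day 14 and repeated from day 27. There were 8 animals per treated group and 16 controls. Read-outs were body weight, deaths, median tumour mass as T/C, days to a predetermined size as T-C/C, and net log cell kill.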

MDA-MB-231 [6] = test: Antitumor activity against human MDA-MB-231 cells xenografted in athymic nude mouse assessed as delay in tumor growth at 50 mg/kg, ip qd administered on day 14 for 5 days followed by compound readministration on day 27 measured on day 31 relative to control; assay type: functional; conditions: route intraperitoneal; outline: as §1
CAKI-1 = test: Cytotoxicity against human CAKI-1 cells assessed as growth inhibition after 48 hrs by SRB assay; assay type: functional; conditions: CAKI-1, 48 h
MDA-MB-231 [7] = test: Antitumor activity against human MDA-MB-231 cells xenografted in athymic nude mouse assessed as tumor growth inhibition at 75 mg/kg, ip qd administered every other day started on day 14 for 5 days followed by compound readministration on day 27 measured on day 31 relative to control; assay type: functional; conditions: route intraperitoneal; outline: as §1
Mus musculus [8] = test: Toxicity in athymic nude mouse xenografted in human MDA-MB-231 cells assessed as mortality at 75 mg/kg, ip qd administered on day 14 for 5 days followed by compound readministration on day 27; assay type: organism-based; set-up: dose 75 mg/kg, route intraperitoneal; conditions: in vivo, 120 h; outline: as §1
Mus musculus [9] = test: Toxicity in athymic nude mouse xenografted in human MDA-MB-231 cells assessed as body weight loss at 75 mg/kg, ip qd administered every other day started on day 14 for 5 days followed by compound readministration on day 27 (reference value: 6.7%); assay type: organism-based; set-up: dose 75 mg/kg, route intraperitoneal; conditions: in vivo, 120 h
MDA-MB-231 [10] = test: Antitumor activity against human MDA-MB-231 cells xenografted in athymic nude mouse assessed as tumor growth inhibition at 50 mg/kg, ip qd administered on day 14 for 5 days followed by compound readministration on day 27 measured on day 31 relative to control; assay type: functional; conditions: route intraperitoneal; outline: as §1
Mus musculus [11] = test: Toxicity in athymic nude mouse xenografted in human MDA-MB-231 cells assessed as mortality at 50 mg/kg, ip qd administered on day 14 for 5 days followed by compound readministration on day 27; assay type: organism-based; set-up: dose 50 mg/kg, route intraperitoneal; conditions: in vivo, 120 h; outline: as §1
Mus musculus [12] = test: Toxicity in athymic nude mouse xenografted in human MDA-MB-231 cells assessed as body weight loss at 75 mg/kg, ip qd administered on day 14 for 5 days followed by compound readministration on day 27 (reference value: 6.7%); assay type: organism-based; set-up: dose 75 mg/kg, route intraperitoneal; conditions: in vivo, 120 h
MDA-MB-231 [13] = test: Antitumor activity against human MDA-MB-231 cells xenografted in athymic nude mouse assessed as tumor growth inhibition at 75 mg/kg, ip qd administered on day 14 for 5 days followed by compound readministration on day 27 measured on day 31 relative to control; assay type: functional; conditions: route intraperitoneal; outline: as §1
Mus musculus [14] = test: Toxicity in athymic nude mouse xenografted in human MDA-MB-231 cells assessed as body weight loss at 50 mg/kg, ip qd administered on day 14 for 5 days followed by compound readministration on day 27 (reference value: 6.7%); assay type: organism-based; set-up: dose 50 mg/kg, route intraperitoneal; conditions: in vivo, 120 h
MDA-MB-231 [15] = test: Antitumor activity against human MDA-MB-231 cells xenografted in athymic nude mouse assessed as net tumor log cell kill at 50 mg/kg, ip bid administered every other day started on day 14 followed by compound readministration every other day started on day 27; assay type: functional; conditions: route intraperitoneal; outline: as §1

Chain of Tubulin (Sus scrofa) (P02550 whole entry, looked up): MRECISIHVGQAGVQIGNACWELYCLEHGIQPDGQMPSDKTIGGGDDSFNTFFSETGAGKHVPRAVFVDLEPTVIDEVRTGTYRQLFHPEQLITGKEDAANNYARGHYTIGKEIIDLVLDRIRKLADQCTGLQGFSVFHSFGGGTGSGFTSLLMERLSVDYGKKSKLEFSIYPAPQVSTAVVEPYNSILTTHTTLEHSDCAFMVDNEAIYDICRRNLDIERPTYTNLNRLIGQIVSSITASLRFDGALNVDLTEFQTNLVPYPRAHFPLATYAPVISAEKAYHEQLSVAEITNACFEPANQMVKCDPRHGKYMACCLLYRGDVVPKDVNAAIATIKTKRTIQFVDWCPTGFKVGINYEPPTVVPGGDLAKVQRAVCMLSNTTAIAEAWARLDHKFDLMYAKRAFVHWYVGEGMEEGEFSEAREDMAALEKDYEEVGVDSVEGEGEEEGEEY
Chain of Tubulin (Sus scrofa) (P02554 whole entry, looked up): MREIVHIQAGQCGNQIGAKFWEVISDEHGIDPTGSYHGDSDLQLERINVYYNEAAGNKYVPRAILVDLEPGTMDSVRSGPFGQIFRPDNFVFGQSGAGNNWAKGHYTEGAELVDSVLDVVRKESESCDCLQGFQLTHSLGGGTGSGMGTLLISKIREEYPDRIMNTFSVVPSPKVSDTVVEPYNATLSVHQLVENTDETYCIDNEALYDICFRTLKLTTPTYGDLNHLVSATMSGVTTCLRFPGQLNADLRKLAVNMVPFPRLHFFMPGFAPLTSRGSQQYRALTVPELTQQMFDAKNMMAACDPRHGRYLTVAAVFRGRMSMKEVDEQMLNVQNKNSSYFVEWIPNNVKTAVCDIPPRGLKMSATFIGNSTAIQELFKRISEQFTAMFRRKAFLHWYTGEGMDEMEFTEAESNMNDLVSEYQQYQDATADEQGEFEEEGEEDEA

| Compound | GI50 (NCI-H322M) [nM] | GI50 (UACC-62) [nM] | GI50 (HT-29) [nM] | IC50 (SK-OV-3) [nM] | GI50 [1] [nM] | GI50 (LOX IMVI) [nM] | GI50 (M14) [nM] | GI50 (SK-MEL-28) [nM] | inhibition (Tubulin (Sus scrofa)) [%] | GI50 (MOLT-4) [nM] | GI50 [3] [nM] | GI50 (U-251) [nM] | GI50 (SN12C) [nM] | GI50 (RPMI-8226) [nM] | GI50 (SK-MEL-5) [nM] | GI50 (HCT-116) [nM] | EC50 [4] [nM] | further results |
| --- | --- | --- | --- | --- | --- | --- | --- | --- | --- | --- | --- | --- | --- | --- | --- | --- | --- | --- |
| COc1ccc(N(C)c2nc(C)nc3c2CC(C)C3)cc1.Cl (racemic) | 59 | < 10 | 11.8 | 38.6 | < 10 | 22.7 | 10.2 | < 10 | 60 | 31.8 | 19.6 | 12.5 | 31.8 | 15.7 | < 10 | 15.1 | 56 | Ratio IC50 [2]: 1.2 |
| COc1ccc(N(C)c2nc(C)nc3c2CCC3)cc1.Cl | 48.8 | < 10 | < 10 | 11.3 | < 10 | 18.4 | < 10 | < 10 | 70 | 27.8 | 34.8 | < 10 | 33 | 14.3 | < 10 | < 10 | 25.9 | Activity (MDA-MB-231 [5]): 40%; Activity (MDA-MB-231 [6]): 27%; GI50 (CAKI-1): < 10 nM; T/C (MDA-MB-231 [7]): 19%; Activity (Mus musculus [8]): Non-toxic; %max (Mus musculus [9]): 9%; T/C (MDA-MB-231 [10]): 20%; Activity (Mus musculus [11]): Non-toxic; %max (Mus musculus [12]): 7.9%; T/C (MDA-MB-231 [13]): 17%; %max (Mus musculus [14]): 7.7%; LCK (MDA-MB-231 [15]): -1.3 |

— ChEMBL document CHEMBL2424583, “Structure-activity relationship and in vitro and in vivo evaluation of the potent cytotoxic anti-microtubule agent N-(4-methoxyphenyl)-N,2,6-trimethyl-6,7-dihydro-5H-cyclopenta[d]pyrimidin-4-aminium chloride and its analogues as antitumor agents” (J Med Chem, 2013)
